Results as given in the RNAGym collection of RNA variant scans (doi:10.1126/science.aae0568).
Fewer inactive variants are shown than the library holds.

B1: tRNA (parent)
chain: GUUCCGUUGGCGUAAUGGUAACGCGUCUCCCUCCUAAGGAGAAGACUGCGGGUUCGAGUCCCGUACGGAACG

Variants of: B1
Assay: yeast fitness relative to wild type (ratio to wild type); higher = fitter; tRNA-Arg(CCU), competitive growth, 37 C, YPD
In short: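 Gene amplicons from the start population and from each of six end populations were read by 100-nucleotide paired-end sequencing. Those end populations came from pooled Saccharomyces cerevisiae strains carrying tRNA-Arg(CCU) gene variants at the native locus, competed in YPD at 37°C for 24 hours. Fitness relative to wild type was worked out from changes in genotype frequencies. Genotypes needed ≥ 100 starting reads, and estimates < 0.5 were set to 0.5.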

GUUCCGUUGGCGUAAUGGUAACGCGCCUCCCUCCUAAGGAGAAGAAUGCGGGUUCGAGUCUCGUACAGAACG and GUUCCGUUGGCGUAAUGGUAACGCGCCUCCUUCCUAAGGAGAAGACUGUGGGUUCGAGUCCCGUAGGGAACG cannot be ordered by yeast fitness: no more than 0.5 for the first, no more than 0.5 for the second.

First: GUUCCGUUGGCGUAAUGGUAACGCGCCUCCCUGCUAAGGAGCAGACUGCGGGUUCGAGUCCCGUACCGAACG
Second: GUUCCGUUGGCGUAAUGGUAACGCGCCUCCCUCCUAAGGAGAAGACUGCGGGUUCGAGUCUCGAACGGAACG
The yeast fitness of the first is lower: no more than 0.5 for the first, 0.526 for the second.

First: GUUCCGUUGGCGUAAUGGUAACGCGCCUCCCUCCUAAGGAGAAGACUGCGGGUUCGAGUCCUGUACGGAACG
Second: GUUCCGUUGGCGUAAUGGUAACGCGCCUCCCUCCUAAGGAGAAGACUGCGGGUUCGAGUCACGUAUGGAACG
The yeast fitness of the first is higher: 0.823 for the first, 0.525 for the second.

GUUCCGUUGGCGUAAUGGUAACGCGCCUCCCUCGUAAGGAGAAGACUGCGGGUUCGAGUCCCGUACGGACCG and GUUCCGUUGGCGUAAUGGUAACGCGCCUCCCUCCUAAGGAGAAGAGUGCGGGUUCGAGUCCGGUACUGAACG cannot be ordered by yeast fitness: no more than 0.5 for the first, no more than 0.5 for the second.

Compared with GUUCCGUUGGCGUAAUGGUAACGCGCCUCCCUGCUAAGGAGAAGACUGCGGGUCCGAGUCCCGUACGGAACG, GUUCCGUUGGCGUAAUGGUAACGCGCCUCCCUCCUAAGGAGAAGACUGCGGGUUGGAGUCCCGUACGGAACG is higher in yeast fitness: no more than 0.5 for the first, 0.59 for the second.

Going from GUUCCGUUGGCGUAAUGGUAACGCGCCUCCCUCCUAAGGAGAAGACUGCGGGUUAGAGUCCCGUACGGAACG to GUUCCGUUGGCGUAAUGGUAACGCGCCUCCCUCCUAAGGAGAAGAAGGCAGGUUCGAGUCCCGUACGGUACG, the yeast fitness falls from 0.65 to no more than 0.5.

Compared with GUUCCGUUGGCGUAAUGGUAACGCGCCUCCCUGCUAAGGAGCAGACUGCGGGUUCGAGUCCCGUACGGAACG, GUUCCGUUGGCGUAAUGGUAACGCGCCUCCCUCCUAAGGAGAAGACUGAGGGUUCGAGUCCCGUACGGAACG is higher in yeast fitness: 0.537 for the first, 0.598 for the second.

Going from GUUCCGUUGGCGUAAUGGUAACGCGCCUCCCUCCUAAGGAGAAGACUGUGGGUUCGAGUCCCGUACGGAACG to GUUCCGUUGGCGUAAUGGUAACGCGCCUCCCUGCUAAGGAGAAGACUGCGGGUUCGAGUCCCGUACGGAACG, the yeast fitness falls from 0.833 to 0.632.

Compared with GUUCCGUUGGCGUAAUGGUAACGCGCCUCCCUUCUAAGGAGAAGACUGCGGGUUCGAGUCCCGUACGGAACG, GUUCCGUUGGCGUAAUGGUAACGCGCCUCCCUCCUAAGGAGAAGACUGCGGGUUCGAGUCCCGUAGGGCACG is lower in yeast fitness: 0.676 for the first, no more than 0.5 for the second.

Going from GUUCCGUUGGCGUAAUGGUAACGCGCCUCCCUCCUAAGGAGAAGAGUGCGGGUUCGAGUCCCAUACGGAACG to GUUCCGUUGGCGUAAUGGUAACGCGCCUCCCUCAUAAGGAGAAGACUGCGGGUUCGAGUCCCGUACGGAACG, the yeast fitness rises from no more than 0.5 to 0.817.

Compared with GUUCCGUUGGCGUAAUGGUAACGCGCCUCCAUCCUAACGAGAAGACUGCGGGUUCGAGUCCCGUACGGAACG, GUUCCGUUGGCGUAAUGGUAACGCGCCUCCCUCCUAAGGAGAAGACUGCGGGUUCGAGUCCCGUAGGGAACG is higher in yeast fitness: 0.529 for the first, 0.674 for the second.

Compared with GUUCCGUUGGCGUAAUGGUAACGCGCCUCCCUCCUAAGGAGAAGACUGCGGGUUCGAGUCCCGUAUGGAACG, GUUCCGUUGGCGUAAUGGUAACGCGCCUCCGUCCUAAGGAGACGACUGCGGGUUCGAGUCCCGUACGGAACG is lower in yeast fitness: 0.823 for the first, 0.78 for the second.

Compared with GUUCCGUUGGCGUAAUGGUAACGCGCCUCGCUCCUAAGGAGAAGACUGCGGGUUCGAGUCUCGUACGGAGCG, GUUCCGUUGGCGUAAUGGUAACGCGCCUCCCUCCUAAGGAGAAGAGUGCGGGUUCGAGUCCGGCACUGAACG is lower in yeast fitness: 0.689 for the first, no more than 0.5 for the second.

GUUCCGUUGGCGUAAUGGUAACGCGCCUCCCUCCUAAGGAGAAGAAUGCGGGUUCGAGUCUCGUACGGAACG and GUUCCGUUGGCGUAAUGGUAACGCGCCUCCCUCCUAAGGAGAAGACUGCGGGUUCGAGUCCCGUAGGCAACG cannot be ordered by yeast fitness: no more than 0.5 for the first, no more than 0.5 for the second.

Going from GUUCCGUUGGCGUAAUGGUAACGCGCCUCGCUCCUAAGGAAAAGACUGCGGGUUCAAGUGCUGUACGAAACG to GUUCCGUUGGCGUAAUGGUAACGCGCCUCCCUACUAAGGUGAAGACUGCGGGUUCGAGUCCCGUACGGAACG, the yeast fitness rises from no more than 0.5 to 0.668.

Going from GUUCCGUUGGCGUAAUGGUAACGCGCCUCCCUCUUAAGGAGAACACGGCGGGUUCGAGUCCCGUACGGAACG to GUUCCGUUGGCGUAAUGGUAACGCGCCUCCUUCCUAAGGAGAAGAAUCCGGGUUCGUGUCCCGUACGGAACG, the yeast fitness rises from no more than 0.5 to 0.649.

GUUCCGUUGGCGUAAUGGUAACGCGCCUCCCUUCUAAGGAGAAGACUGCGGGUUUGAGUUCCGUACGGAACG and GUUCCGUUGGCGUAAUGGUAACGCGCCUCUCUCCUAAGGAGAAGACUGCGGGUUCGAGUACCGUACGGAACG cannot be ordered by yeast fitness: no more than 0.5 for the first, no more than 0.5 for the second.

Going from GUUCCGUUGGCGUAAUGGUAACGCGCCUCGCUCCUAAGGAGAAGACUGCGGGUUCGAGUCCCGCACGGAACG to GUUCCGUUGGCGUAAUGGUAACGCGCCUCUCUCCUAAGGAGAAGACAGCGGGUUCGAGUCCCGUACUGAACG, the yeast fitness falls from 0.703 to no more than 0.5.

First: GUUCCGUUGGCGUAAUGGUAACGCGCCUCGCUCCUAAGGAAAAGACUGCGGGUUCGAGUCCCGCACGGAACG
Second: GUUCCGUUGGCGUAAUGGUAACGCGCCUCCCUCCUAAGGAGAAGACUGCGGGUUCGAGUCCUGUACAGAACG
The yeast fitness of the first is lower: no more than 0.5 for the first, 0.542 for the second.
